# “Also recorded” adds a separate entry of the source.
# Columns and labels:
# PDI [1] = target: T1, PDI (Homo sapiens, UniProt P07237); assay: Protein mass spectrometry; format: binding; conditions: 10 μM PDI, 100 μM DTT, 100 μM compound
# Outline: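 Recombinant human PDI (10 μM) was incubated with 100 μM test compound and 100 μM DTT for 30 min before injection for Q-TOF intact-protein mass spectrometry to detect covalent adducts.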
# U−118 MG cells = assay: Colony formation assay with or without BSO pretreatment; format: cell-based, human; conditions: BSO pretreatment 24 h
# Outline: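 U-118 MG cells grown in RPMI-1640 with 10% FBS were seeded at 600 cells/well and allowed to attach. Serial dilutions of buthionine sulfoximine were added 24 h later, with pretreatment overnight (24 h per legend), then serial dilutions of test compound. Cells were cultured 10–14 days until colonies formed, stained 1 h with crystal violet/formaldehyde/methanol, washed with water and imaged.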
# PDIA1 [2] = target: T2, PDIA1 (Homo sapiens, UniProt P07237); assay: Glutathione competition in PDI reductase assay; format: biochemical; conditions: 5 mM GSH
# U−87 MG cells [3] = assay: Bromouridine nascent RNA sequencing; format: cell-based, human; conditions: 20 μM, 4 h; GSEA
# U−87 MG cells [4] = assay: MTT growth inhibition assay in U-87 MG cells; format: cell-based; conditions: Homo sapiens, read-out: MTT (% inhibition at 30 μM)
# Outline: (§1)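 Cells were grown at 37 °C, 5% CO₂ in 10% FBS medium: DMEM for U-87 MG, RPMI-1640 for A-172. Duplicate wells of 3000–5000 cells were attached overnight, then exposed to 30 μM test compound for 72 h. MTT (3 mg/mL) was added for 4 h at 37 °C and formazan dissolved in DMSO before reading A570. Inhibition (%) = [1−(At−Ab)/(Ac−Ab)]×100.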
# PDI [5] = target: T1, PDI; assay: Reversibility; format: biochemical; conditions: for PDI activity recovery after dilution: compound concentrations 10 times that of the protein; for PDI activity recovery after 100-fold dilution: 50 μM compound with 40 μM PDI, 3 h at room temperature
# A-172 cells = assay: MTT growth inhibition assay in A-172 cells; format: cell-based; conditions: Homo sapiens, A 172, read-out: MTT (% inhibition at 30 μM)
# Outline: as §1
# PDI [6] = target: T1, PDI; assay: Gel-based competition with fluorescent probe PACMA57; format: binding; conditions: 100 μM compound
# PDIA1 [7] = target: T2, PDIA1; assay: PDI reductase assay; format: biochemical
# PDI [8] = target: T1, PDI; assay: kinact/KI determination in PDI reductase assay with reduced PDI; format: biochemical
# PDI H256A mutant = PDI H256A mutant (Homo sapiens, UniProt P07237, H256A); assay: PDI reductase assay with H256A mutant; format: biochemical; conditions: Histidine 256 in b′ domain mutated to alanine
# Outline: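 H256A PDI was made by site-directed mutagenesis, expressed in BL21(DE3) and purified like wild type. Enzyme (0.4 μM or 50 nM) was preincubated with test compound for 1 h at 37 °C in 100 mM sodium phosphate, 2 mM EDTA, 8 μM DTT, pH 7.0. DTT (500 μM; 125 μM for 50 nM enzyme) and 130 μM bovine insulin were added, and reduction proceeded at room temperature. Insulin B-chain aggregation was read at 620 nm, and activity calculated from ΔOD over 60 min (180 min for 50 nM).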
# PDI [9] = target: T1, PDI; assay: Thermal shift assay; format: binding; conditions: oxidized PDI; 100 μM compound
# PDI b′ domain = PDI b′ domain (Homo sapiens, UniProt P07237); assay: ANS spectral scan; format: binding; conditions: 5 μM PDI, 100 μM compound
# Outline: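 Recombinant N-terminally His-tagged human PDI, expressed in E. coli BL21(DE3) and Ni-NTA purified, at 5 μM with 100 μM test compound or matching DMSO in TBS for 1 h at 37 °C. ANS then added and incubated 20 min at 25 °C in the dark. Fluorescence spectrum recorded at Ex 370 nm, Em 400–700 nm.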
# PDIA3 [10] = target: T3, PDIA3 (Homo sapiens, UniProt P30101); assay: PDI reductase assay with PDIA3; format: biochemical
# T3 sequence (P30101 25-505): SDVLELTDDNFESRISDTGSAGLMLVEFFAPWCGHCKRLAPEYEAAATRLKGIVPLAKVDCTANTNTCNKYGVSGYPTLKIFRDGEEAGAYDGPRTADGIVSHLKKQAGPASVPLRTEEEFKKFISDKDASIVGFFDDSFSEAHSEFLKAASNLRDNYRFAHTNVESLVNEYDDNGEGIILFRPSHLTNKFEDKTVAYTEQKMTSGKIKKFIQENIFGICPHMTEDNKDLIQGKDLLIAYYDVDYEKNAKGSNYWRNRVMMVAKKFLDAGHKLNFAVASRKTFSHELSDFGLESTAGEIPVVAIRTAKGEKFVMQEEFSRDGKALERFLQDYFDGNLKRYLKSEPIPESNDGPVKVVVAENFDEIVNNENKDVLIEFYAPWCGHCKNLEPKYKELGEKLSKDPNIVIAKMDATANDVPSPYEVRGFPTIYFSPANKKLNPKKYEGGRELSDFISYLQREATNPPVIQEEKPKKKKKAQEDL
# PDIA2 [11] = target: T4, PDIA2 (Homo sapiens, UniProt Q13087); assay: PDI reductase assay with PDIA2; format: biochemical
# T4 sequence (Q13087 22-525): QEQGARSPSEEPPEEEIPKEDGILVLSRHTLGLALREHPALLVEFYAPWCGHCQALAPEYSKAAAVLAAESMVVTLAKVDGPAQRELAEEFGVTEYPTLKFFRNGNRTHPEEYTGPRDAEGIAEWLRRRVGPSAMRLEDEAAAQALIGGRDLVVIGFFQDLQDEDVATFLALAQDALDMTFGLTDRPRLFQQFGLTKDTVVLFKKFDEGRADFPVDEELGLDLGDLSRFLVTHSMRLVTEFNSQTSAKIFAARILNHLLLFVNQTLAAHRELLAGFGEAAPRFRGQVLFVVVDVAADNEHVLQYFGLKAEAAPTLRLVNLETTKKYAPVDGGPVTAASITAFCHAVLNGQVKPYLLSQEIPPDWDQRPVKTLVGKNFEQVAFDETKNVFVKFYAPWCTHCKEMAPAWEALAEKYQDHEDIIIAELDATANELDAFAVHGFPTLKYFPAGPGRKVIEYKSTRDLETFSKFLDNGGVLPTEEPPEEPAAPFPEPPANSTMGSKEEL
# serum albumin = serum albumin (Bos taurus, UniProt P02769); assay: Gel-based binding in cell-free medium with fetal bovine serum; conditions: cell-free medium supplemented with fetal bovine serum
# Outline: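 Cell-free DMEM, with 10% FBS added, was incubated overnight at 37 °C with 20 μM BODIPY-labelled test compound. Binding to serum albumin was assessed by in-gel imaging of the labelled protein.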
# BSA = BSA (Bos taurus, UniProt P02769); assay: Gel-based binding assay with BSA; set-up: species or system bovine
# Outline: (§2)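 Each protein at 3.5 µM in CelLytic M buffer was incubated with BODIPY-labelled test compound overnight at room temperature. PDIA1 and PDIA2 are recombinant human; PDIA1 is His-tagged and expressed in E. coli BL21(DE3). Samples were boiled in Laemmli or non-reducing sample buffer, resolved on 10% polyacrylamide gels, and imaged immediately for labelled protein.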
# PDIA1 [12] = target: T2, PDIA1; assay: Gel-based binding assay with recombinant PDIA1; conditions: recombinant protein
# Outline: as §2
# PDIA3 [13] = target: T3, PDIA3; assay: Gel-based binding assay with recombinant PDIA3; conditions: recombinant protein
# Outline: as §2
# PDIA2 [14] = target: T4, PDIA2; assay: Gel-based binding assay with recombinant PDIA2; conditions: recombinant protein
# Outline: as §2
# T1 sequence (P07237 18-508): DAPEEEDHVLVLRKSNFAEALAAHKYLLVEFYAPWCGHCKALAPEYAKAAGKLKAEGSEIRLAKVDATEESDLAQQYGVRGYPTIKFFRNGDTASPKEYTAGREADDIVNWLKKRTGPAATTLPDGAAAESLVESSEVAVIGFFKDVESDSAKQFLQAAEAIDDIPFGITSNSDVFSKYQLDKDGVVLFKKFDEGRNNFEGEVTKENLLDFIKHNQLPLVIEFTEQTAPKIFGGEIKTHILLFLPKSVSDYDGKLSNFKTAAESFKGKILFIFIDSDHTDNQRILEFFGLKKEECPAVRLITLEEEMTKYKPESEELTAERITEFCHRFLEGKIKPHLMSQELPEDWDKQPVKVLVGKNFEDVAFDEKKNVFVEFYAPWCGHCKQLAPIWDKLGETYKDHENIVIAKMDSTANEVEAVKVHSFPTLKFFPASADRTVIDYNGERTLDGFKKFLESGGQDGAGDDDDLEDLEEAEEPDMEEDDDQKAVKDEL
# T2 sequence (P07237 18-508): as above
# Chain of PDI b′ domain (P07237 18-508): as above
# Chain of PDI H256A mutant (P07237 18-508 H256A): as the sequence (P07237 18-508) above, with H239A counted along it
# Chain of serum albumin (P02769 25-607): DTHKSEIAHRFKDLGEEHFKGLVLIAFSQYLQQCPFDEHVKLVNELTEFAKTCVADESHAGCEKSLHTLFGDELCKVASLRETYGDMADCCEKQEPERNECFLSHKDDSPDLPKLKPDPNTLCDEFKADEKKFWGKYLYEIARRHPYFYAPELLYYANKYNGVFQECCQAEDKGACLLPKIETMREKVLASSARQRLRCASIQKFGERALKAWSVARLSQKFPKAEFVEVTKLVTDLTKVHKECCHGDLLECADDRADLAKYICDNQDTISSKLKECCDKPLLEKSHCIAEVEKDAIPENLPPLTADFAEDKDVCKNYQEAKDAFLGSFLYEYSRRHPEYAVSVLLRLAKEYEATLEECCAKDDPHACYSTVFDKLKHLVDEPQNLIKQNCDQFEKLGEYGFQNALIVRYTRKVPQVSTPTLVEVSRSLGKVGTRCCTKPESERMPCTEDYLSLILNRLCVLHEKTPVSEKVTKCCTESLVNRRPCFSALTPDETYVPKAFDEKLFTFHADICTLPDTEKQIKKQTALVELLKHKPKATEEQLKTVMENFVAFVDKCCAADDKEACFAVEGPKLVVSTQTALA
# Chain of BSA (P02769 25-607): as above
structure (smiles),measurement,setting,value
Oc1c(C(c2ccc(F)cc2)N2CCN(C(c3ccc(F)cc3)c3ccc4cncnc4c3O)CC2)ccc2cncnc12 (centres unmarked) [5d dimer],covalent binding to PDI by mass spectrometry,PDI [1],bound to PDI
same,"potency in colony formation assay, dependence on BSO",U−118 MG cells,more potent and its potency was not dependent on BSO addition
same,PDI inhibition in the presence of competing glutathione,PDIA1 [2],less sensitive to glutathione competition than the monomer
"Oc1c(C(c2ccc(F)cc2)N2CCNCC2)ccc2cncnc12 (centres unmarked) [5d, 7-((4-Fluorophenyl)(piperazin-1-yl)methyl)quinazolin-8-ol]",covalent binding to PDI by mass spectrometry,PDI [1],bound to PDI
same,"potency in colony formation assay, dependence on BSO",U−118 MG cells,more sensitive to BSO addition
same,PDI inhibition in the presence of competing glutathione,PDIA1 [2],maintained potency
"Oc1c(C(c2ccncc2)N2CCCCC2)ccc2ccoc12 (centres unmarked) [5p, 6-(Piperidin-1-yl(pyridin-4-yl)methyl)benzofuran-7-ol]",effect on transcription (gene set enrichment),U−87 MG cells [3],upregulates transcription of genes involved in the unfolded protein response
same,inhibition at 30 µM,U−87 MG cells [4],1%
"COc1cccc(C(c2cc3c(cc2O)OCO3)N2CCOCC2)c1OC (centres unmarked) [6a, 6-((2,3-Dimethoxyphenyl)(morpholino)methyl)benzo[d][1,3]dioxol-5-ol]",PDI activity recovery after dilution,PDI [5],too active at this ratio
same,covalent binding to PDI by mass spectrometry,PDI [1],bound reduced PDI at three sites
"Oc1cc2c(cc1C(c1ccccc1)N1CCCCC1)OCO2 (centres unmarked) [6b, 6-(phenyl(piperidin-1-yl)methyl)benzo[d][1,3]dioxol-5-ol]",inhibition at 30 µM,A-172 cells,17%
"Oc1cc2c(cc1C(c1ccc(F)cc1)N1CCCCC1)CCC2 (centres unmarked) [6f, 6-((4-Fluorophenyl)(piperidin-1-yl)methyl)-2,3-dihydro-1H-inden-5-ol]",competition with PACMA57 for binding to PDI,PDI [6],did not compete with PACMA57
same,inhibition at 30 µM,U−87 MG cells [4],13%
same,PDI inhibition in the PDI reductase assay (in words),PDIA1 [7],completely lost activity
same,covalent binding to PDI by mass spectrometry,PDI [1],did not demonstrate covalent binding to PDI
COC(=O)C1(C)c2[nH]c3ccccc3c2CCN1C(=O)CCl (centres unmarked) [16F16],kinact/KI,PDI [8],170 M⁻¹ s⁻¹
COc1ccc(C(c2cc3c(cc2O)OCO3)N2CCOCC2)cc1OC (centres unmarked) [AS15],kinact/KI,PDI [8],2600 M⁻¹ s⁻¹
same,activity against H256A mutant PDI,PDI H256A mutant,retained their activity
same,stabilization of PDI to thermal degradation,PDI [9],did not stabilize PDI to thermal degradation
same,PDI activity recovery after 100-fold dilution,PDI [5],did not maintain the characteristics of the high concentration of inhibitor after dilution
same,PDI activity recovery after dilution,PDI [5],behave like the expected irreversible inhibitor
same,competition with ANS fluorescence,PDI b′ domain,did not lower the fluorescence of ANS
same,inhibition of PDIA3 activity,PDIA3 [10],could also inhibit PDIA3 activity
same,inhibition of PDIA2 activity,PDIA2 [11],inhibited activity of PDIA2
Oc1c(C(Nc2ccccn2)c2ccc(Cl)cc2)ccc2cccnc12 (centres unmarked) [CD343],activity against H256A mutant PDI,PDI H256A mutant,retained their activity
same,stabilization of PDI to thermal degradation,PDI [9],did not stabilize PDI to thermal degradation
same,PDI activity recovery after 100-fold dilution,PDI [5],did not maintain the characteristics of the high concentration of inhibitor after dilution
same,PDI activity recovery after dilution,PDI [5],too active at this ratio
same,competition with ANS fluorescence,PDI b′ domain,did not lower the fluorescence of ANS
same,inhibition of PDIA2 activity,PDIA2 [11],inhibited activity of PDIA2
"C#CC(=O)N(c1ccc(OC)cc1OC)C(C(=O)NCC(=O)OCC)c1cccs1 (centres unmarked) [PACMA31, reference compound]",kinact/KI,PDI [8],200 M⁻¹ s⁻¹
same,stabilization of PDI to thermal degradation,PDI [9],did not stabilize PDI to thermal degradation
"CN(C)c1ccc(C(Nc2ncccn2)c2cc3c(cc2O)OCO3)cc1 (centres unmarked) [compound 14, 6-((4-(Dimethylamino)phenyl)(pyrimidin-2-ylamino)methyl)benzo[d][1,3]dioxol-5-ol]",PDI inhibition in the presence of competing glutathione,PDIA1 [2],maintained potency
"CC1=CC(C)=[N+]2C1=C(c1ccc(NC(=O)c3ccc(C(c4cc5c(cc4O)OCO5)N4CCCCC4)cc3)cc1)c1c(C)cc(C)n1[B-]2(F)F (centres unmarked) [compound 15, N-(4-(5,5-Difluoro-1,3,7,9-tetramethyl-5H-4λ^4,5λ^4-dipyrrolo[1,2-c:2’,1’-f][1,3,2]diazaborinin-10-yl)phenyl)-4-((6-hydroxybenzo[d][1,3]dioxol-5-yl)(piperidin-1-yl)methyl)benzamide]",PDI inhibition in the PDI reductase assay (in words),PDIA1 [7],did not inhibit PDI activity
same,binding to serum albumin,serum albumin,bound to serum albumin
CC1=CC(C)=[N+]2C1=C(c1ccc(C(=O)NCCNC(=O)c3ccc(C(c4cc5c(cc4O)OCO5)N4CCCCC4)cc3)cc1)c1c(C)cc(C)n1[B-]2(F)F (centres unmarked) [compound 16],binding to BSA,BSA,bound
same,binding to PDIA1,PDIA1 [12],covalently binds; also recorded: bound
same,binding to PDIA3,PDIA3 [13],bound
same,binding to PDIA2,PDIA2 [14],bound
same,binding to serum albumin,serum albumin,bound to serum albumin
"O=c1c(O[C@@H]2O[C@H](CO)[C@@H](O)[C@H](O)[C@H]2O)c(-c2ccc(O)c(O)c2)oc2cc(O)cc(O)c12 [isoquercetin, reference compound]",PDI inhibition in the presence of competing glutathione,PDIA1 [2],remained active

# Source: publication PMC8103808 (Journal of medicinal chemistry, 2020)
